Reference: ChEMBL document CHEMBL4007417, “Target Elucidation by Cocrystal Structures of NADH-Ubiquinone Oxidoreductase of Plasmodium falciparum (PfNDH2) with Small Molecule To Eliminate Drug-Resistant Malaria” (J Med Chem, 2017)
The source made the active and inactive calls. The calls are words filed in the database; no cut-off is given here.

Assays:
[1] = test system: Plasmodium falciparum; experiment: Non-competitive inhibition of Plasmodium falciparum NDH2 expressed in Escherichia coli BL21 up to 50 nM by spectrophotometric analysis
[2] = test system: Plasmodium falciparum; experiment: Antimalarial activity against multi drug-resistant asexual blood stage Plasmodium falciparum D10 after 72 hrs by SYBR green-based fluorometric analysis; type: functional; conditions: D10, 72 h
Procedure, shortened: (§1)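 Mid-ring-stage cultures (~6-10 h post-invasion) at 1% parasitemia and 2% hematocrit, in triplicate. Twofold serial dilutions from a top concentration of 100 nM. Incubated 72 h at 37 °C under 5% CO2/5% O2/90% N2. Lysis buffer containing 5×SYBR Green I added, 20 min in the dark, fluorescence read at ex 485/em 538 nm. EC50 derived.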

[3] = test system: Plasmodium yoelii; experiment: Antimalarial activity against Plasmodium yoelii YM infected in BALB/c mouse assessed as mouse survival at 10 mg/kg, sc administered BID for 4 days starting at 96 hrs post infection, 8 hrs apart by Giemsa-staining based microscopic analysis; type: functional
Procedure, shortened: (§2)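 Mice inoculated with 1×106 P. yoelii parasites. Subcutaneous dosing for 4 days starting 96 h post infection, given once daily or twice daily 8 h apart. Parasitemia followed on Giemsa-stained blood smears. Survival recorded at 40 days post infection; groups of n=3. DMSO-only mice served as untreated controls.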

[4] = test system: Plasmodium yoelii; experiment: Antimalarial activity against Plasmodium yoelii YM infected in BALB/c mouse assessed reduction in parasitemia at 10 mg/kg/day, sc for 4 days by Giemsa-staining based microscopic analysis; type: functional, organism-based
Procedure, shortened: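 P. yoelii-infected mice, n=3 per group. Subcutaneous injection once daily for 4 days starting at 96 h post infection. Parasitemia followed on blood-smear microscopy, with inhibition measured at 24 h post treatment. Cure time taken as the minimum period to cure all mice; survival recorded at 40 days. DMSO controls included.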

[5] = Inhibition of Plasmodium falciparum NDH2 S497R mutant expressed in Escherichia coli DH5alpha competent cells using NADH and ubiquinone-1 as substrate by spectrophotometric analysis
Procedure, shortened: (§3)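 Recombinant PfNDH2 point or double mutants assayed spectrophotometrically at 25 °C. Buffer: 50 mM MOPS pH 7.0, 150 mM NaCl, 1 mM EDTA, 0.01% Triton X-100. Substrates 50 µM NADH and 30 µM ubiquinone-1, with 0.5 nM enzyme and selected inhibitor concentrations.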

[6] = test system: Plasmodium yoelii; experiment: Antimalarial activity against Plasmodium yoelii YM infected in BALB/c mouse assessed as mouse survival at 10 mg/kg, sc administered QD for 4 days starting at 96 hrs post infection by Giemsa-staining based microscopic analysis; type: functional; procedure, shortened: as §2
[7] = Inhibition of Plasmodium falciparum wild type NDH2 expressed in Escherichia coli BL21 using NADH and ubiquinone-1 as substrate by spectrophotometric analysis
Procedure, shortened: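 Recombinant PfNDH2 activity measured spectrophotometrically at 25 °C. Buffer: 50 mM MOPS pH 7.0, 150 mM NaCl, 1 mM EDTA, 0.01% Triton X-100. Substrates 50 µM NADH and 30 µM ubiquinone-1, with 0.5 nM enzyme and selected inhibitor concentrations.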

[8] = test system: Plasmodium yoelii; experiment: Antimalarial activity against Plasmodium yoelii YM infected in BALB/c mouse assessed as parasite growth inhibition at 30 mg/kg, sc administered BID for 4 days starting at 96 hrs post infection, 8 hrs apart by Giemsa-staining based microscopic analysis; type: functional; conditions: read-out: GI
Procedure, shortened: (§4)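 P. yoelii-infected mice, n=3 per group. Subcutaneous injection twice daily, 8 h apart, for 4 days starting at 96 h post infection. Growth inhibition read from blood smears at 24 h post treatment. Cure time taken as the minimum period to cure all mice in the group. DMSO controls included.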

[9] = test system: Plasmodium falciparum; experiment: Antimalarial activity against sulfadoxine-pyrimethamine/mefloquine resistant asexual blood stage Plasmodium falciparum CP286 after 72 hrs by SYBR green-based fluorometric analysis; type: functional; conditions: CP286, 72 h; procedure, shortened: as §1
[10] = test system: Plasmodium yoelii; experiment: Antimalarial activity against Plasmodium yoelii YM infected in BALB/c mouse assessed as parasite growth inhibition at 90 mg/kg, sc administered BID for 4 days starting at 96 hrs post infection, 8 hrs apart by Giemsa-staining based microscopic analysis; type: functional; conditions: read-out: GI; procedure, shortened: as §4
[11] = test system: Plasmodium yoelii; experiment: Antimalarial activity against Plasmodium yoelii YM infected in BALB/c mouse assessed as mouse survival at 30 mg/kg, sc administered BID for 4 days starting at 96 hrs post infection, 8 hrs apart by Giemsa-staining based microscopic analysis; type: functional; procedure, shortened: as §2
[12] = Inhibition of Plasmodium falciparum NDH2 Y475R mutant expressed in Escherichia coli DH5alpha competent cells using NADH and ubiquinone-1 as substrate by spectrophotometric analysis; procedure, shortened: as §3
[13] = Inhibition of Plasmodium falciparum NDH2 D171R mutant expressed in Escherichia coli DH5alpha competent cells using NADH and ubiquinone-1 as substrate by spectrophotometric analysis; procedure, shortened: as §3
[14] = test system: Plasmodium yoelii; experiment: Antimalarial activity against Plasmodium yoelii YM infected in BALB/c mouse assessed as parasite growth inhibition at 10 mg/kg, sc administered BID for 4 days starting at 96 hrs post infection, 8 hrs apart by Giemsa-staining based microscopic analysis; type: functional; conditions: read-out: GI; procedure, shortened: as §4
[15] = test system: Plasmodium falciparum; experiment: Binding affinity to Plasmodium falciparum NDH2 expressed in Escherichia coli BL21 assessed as reduction in NADH Kd by SPR assay
[16] = test system: Plasmodium falciparum; experiment: Synergistic antimalarial activity against Plasmodium falciparum in presence of dihydroartemisinin; type: functional
Procedure, shortened: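 In vitro drug interaction analyses with other antimalarials against P. falciparum. Experiments repeated three times; error bars s.e.m.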

[17] = test system: Plasmodium yoelii; experiment: Antimalarial activity against Plasmodium yoelii YM infected in BALB/c mouse assessed as time duration for parasite cure at 10 mg/kg, sc administered BID for 4 days starting at 96 hrs post infection, 8 hrs apart by Giemsa-staining based microscopic analysis; type: functional; procedure, shortened: as §4
[18] = test system: Plasmodium yoelii; experiment: Antimalarial activity against Plasmodium yoelii YM infected in BALB/c mouse assessed as mouse survival at 90 mg/kg, sc administered BID for 4 days starting at 96 hrs post infection, 8 hrs apart by Giemsa-staining based microscopic analysis; type: functional; procedure, shortened: as §2
[19] = test system: Plasmodium falciparum; experiment: Antimalarial activity against dihydroartemisinin-resistant asexual blood stage Plasmodium falciparum 803 after 72 hrs by SYBR green-based fluorometric analysis; type: functional; conditions: Plasmodium falciparum, 803, 72 h; procedure, shortened: as §1
[20] = test system: Plasmodium falciparum; experiment: Antimalarial activity against mid/late trophozoite stage of Plasmodium falciparum 3D7 assessed as reduction in parasitemia at 10 times EC50 administered at synchronized early ring stages and then removed from culture at 2 hrs intervals after 34 hrs paraiste invasion stage and measured till 40 hrs post invasion by SYBR green-based fluorometric analysis; type: functional; set-up: scale not given: the % may be the effect or the level left
Procedure, shortened: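 Synchronized early-ring P. falciparum 3D7 treated with about 10×EC50 compound. Compound removed at 2 h intervals starting at t=34 h (trophozoite), then parasites returned to compound-free medium. Maturation through a single ~48 h asexual cycle followed.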

[21] = test system: Plasmodium falciparum; experiment: Antimalarial activity against chloroquine/quinine/sulfadoxine-pyrimethamine/amodiaquine-resistant asexual blood stage Plasmodium falciparum PC26 after 72 hrs by SYBR green-based fluorometric analysis; type: functional; conditions: PC26, 72 h; procedure, shortened: as §1
[22] = test system: Plasmodium yoelii; experiment: Antimalarial activity against Plasmodium yoelii YM infected in BALB/c mouse assessed as time duration for parasite cure at 30 mg/kg, sc administered BID for 4 days starting at 96 hrs post infection, 8 hrs apart by Giemsa-staining based microscopic analysis; type: functional; procedure, shortened: as §4
[23] = test system: Plasmodium falciparum; experiment: Antimalarial activity against chloroquine/quinine/sulfadoxine-pyrimethamine/amodiaquine-resistant asexual blood stage Plasmodium falciparum Dd2 assessed as reduction in parasite recrudescence at 10 times EC50 for 72 hrs measured after 28 days post invasion by Giemsa staining-based light microscopic analysis; type: functional
Procedure, shortened: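 Parasite cultures exposed for 72 h to 10× EC50 of inhibitor. Drug then removed and cultures maintained for 28 days post treatment. Recrudescence monitored by microscopy.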

## Cc1c(-c2ccc(Cc3ccc(OC(F)(F)F)cc3)cc2)[nH]c2cccc(F)c2c1=O
[1]
  inhibition: Active
[2]
  EC50: 9.18 nM
[3]
  survival at 10 mg/kg: 100%
[4]
  Activity: Active
[5]
  IC50: 17.1 nM
[6]
  survival at 10 mg/kg: 100%
[7]
  IC50: 3.73 nM
[8]
  inhibition in vivo at 30 mg/kg: 100%
[9]
  EC50: 9.58 nM
[10]
  inhibition in vivo at 90 mg/kg: 100%
[11]
  survival at 30 mg/kg: 100%
[12]
  IC50: 31.7 nM
[13]
  IC50: 9.74 nM
[14]
  inhibition in vivo at 10 mg/kg: 100%
[15]
  fold change (FC): 7
[16]
  fractional inhibitory concentration index (FICI): 0.56
[17]
  Time: 16 days
[18]
  survival at 90 mg/kg: 100%
[19]
  EC50: 5.56 nM
[20]
  Activity: >=50%
[21]
  EC50: 5.92 nM
[22]
  Time: 4 days
[23]
  Activity: Active
